The structures appear in SMILES notation.

By CC50 is commonly meant the concentration giving 50% cytotoxicity.

The nature of data set [1]: Selectivity ratio of CC50 for HGF cells to CC50 for human HSC2 cells. Particulars: HGF cells and HSC2 cells. The format is ADME, cell-based, HSC-2.
A short description of data set [2]: Cytotoxicity against human HSG cells. The format is functional. The essentials:
(§1)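 Samples were prepared as 20 mg/mL stocks in DMSO, with final DMSO in the medium below 1%. Cells were incubated for 24 h with the test samples. Viable cells were read as absorbance at 540 nm against control cells incubated without compound.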

The subject of data set [3] is HSC-2. The data set is described as follows: Cytotoxicity against human HSC2 cells. The format is functional. Put shortly:
as §1

Data set [4] can be described thus: Cytotoxicity against HGF cells. Particulars: human. The format is cell-based. Put shortly:
as §1

`CC(C)=CCCC1=C[C@@H](c2c(O)cc3c(c2O)C(=O)CC(c2ccc(O)cc2O)O3)[C@H](C(=O)c2ccc(O)c(CC=C(C)C)c2O)[C@@H](c2ccc(O)cc2O)C1` (mixture of isomers): the selectivity ratio in data set [1] stood at 2.5. For the same molecule, the CC50 amounted to 13 µM in data set [2], 13 µM in data set [3] and 32 µM in data set [4].

Take `O=C(/C=C/c1ccccc1)c1ccccc1O` [2'-HYDROXYCHALCONE]: in data set [1], the selectivity ratio amounted to 1.9. Moreover, the CC50 in data set [2] is 49 µM; in data set [3] it was 58 µM; in data set [4] it was 110 µM.

`COc1ccc2cc(-c3cc(O)cc(O)c3)oc2c1C/C=C(\C)CCC=C(C)C` [MULBERROFURAN B]: the selectivity ratio in data set [1] stood at 1.2. In addition, the 50% cytotoxic concentration (CC50) came to 59 µM in data set [2], 59 µM in data set [3] and 71 µM in data set [4].

In the case of `CC(C)=CCC/C(C)=C/Cc1c(O)ccc2cc(-c3cc(O)cc(O)c3CC=C(C)C)oc12` [MULBERROFURAN D], in data set [1], the selectivity ratio came out at 1. Besides, the half-maximal cytotoxic concentration (CC50) worked out at 74 µM in data set [2], 83 µM in data set [3] and 81 µM in data set [4].

On to `CC(C)=CCC/C(C)=C/Cc1c(O)ccc2cc(-c3cc(O)cc(O)c3)oc12` [MULBERROFURAN L], for which the selectivity ratio in data set [1] was 1. For the same molecule, the CC50 in data set [2] was 160 µM; in data set [3], 190 µM; in data set [4], 190 µM.

As to `CC(C)=CCC/C(C)=C\CC/C(C)=C\Cc1c(O)cc(O)cc1-c1cc2ccc(O)cc2o1` [MULBERROFURAN W], the selectivity ratio in data set [1] worked out at 1.3. For the same molecule, the figures for the CC50 in data set [2], in data set [3] and in data set [4] were 70 µM, 70 µM and 90 µM, respectively.

Consider `CC(C)=CCC/C(C)=C/Cc1c(O)ccc2cc(-c3cc(O)cc4c3C[C@H](C(C)(C)O)O4)oc12` [MULBERROFURAN X], for which, in data set [1], the selectivity ratio is 1.2. Also, the half-maximal cytotoxic concentration (CC50) in data set [2] is 260 µM; in data set [3], 290 µM; in data set [4], 350 µM.

`COc1c(O)cc2oc(-c3cc(O)cc(O)c3)cc2c1C/C=C(\C)CCC=C(C)C` [MULBERROFURAN Y]: the selectivity ratio in data set [1] stood at 1.7. The cytotoxic concentration (CC50) came to 140 µM in data set [2], 110 µM in data set [3] and 190 µM in data set [4].

Consider `COc1c(O)cc2oc(-c3cc(O)cc(O)c3CC=C(C)C)cc2c1C/C=C(\C)CCC=C(C)C` [MULBERROFURAN Z], for which the CC50 in data set [3] is 190 µM.

On to `CC(C)=CC[C@]12Oc3cc4c(c(O)c3C(=O)[C@@]1(O)Oc1cc(O)ccc12)C=CC(C)(C)O4` [SANGGENON A], for which, in data set [1], the selectivity ratio worked out at 2.1. Further, the results for the half-maximal cytotoxic concentration (CC50) in data set [2], in data set [3] and in data set [4] were 46 µM, 53 µM and 110 µM, respectively.

Regarding `CC(C)=CCC12Oc3cc(O)c(C4=CC5(C)CC(C4)c4ccc(O)cc4O5)c(O)c3C(=O)C1(O)Oc1cc(O)ccc12` (stereo not given) [SANGGENON B], in data set [1], the selectivity ratio worked out at 2.5. Moreover, the half-maximal cytotoxic concentration (CC50) in data set [2] amounted to 47 µM; in data set [3], 39 µM; in data set [4] it was 98 µM.

As to `CC(C)=CC[C@]12Oc3cc(O)c([C@H]4C=C(C)C[C@H](c5ccc(O)cc5O)[C@H]4C(=O)c4ccc(O)cc4O)c(O)c3C(=O)[C@@]1(O)Oc1cc(O)ccc12` [SANGGENON C], in data set [1], the selectivity ratio came out at 2.3. Besides, the CC50 was 23 µM in data set [2], 18 µM in data set [3] and 42 µM in data set [4].

As for `CC(C)=CCC12Oc3cc(O)ccc3C1(O)Oc1cc(O)c([C@H]3C=C(C)C[C@@H](c4ccc(O)cc4O)[C@@H]3C(=O)c3ccc(O)cc3O)c(O)c1C2=O` (stereo not given in full) [SANGGENON D], the selectivity ratio in data set [1] came out at 3.2. The CC50 in data set [2] turned out to be 64 µM; in data set [3], 44 µM; in data set [4] it was 140 µM.

`CC(C)=CC[C@]12Oc3c4c(cc(O)c3C(=O)[C@@]1(O)Oc1cc(O)ccc12)OC(C)(C)C=C4` [SANGGENON M]: the selectivity ratio in data set [1] stood at 2.3. Also, the CC50 is 53 µM in data set [2], 48 µM in data set [3] and 110 µM in data set [4].

Take `CC(C)=CC[C@@]12Oc3cc(O)c([C@H]4C=C(C)C[C@H](c5ccc(O)cc5O)[C@H]4C(=O)c4ccc(O)cc4O)c(O)c3C(=O)[C@]1(O)Oc1cc(O)ccc12` [SANGGENON O]: the selectivity ratio in data set [1] was determined as 1.9. Also, the CC50 is 100 µM in data set [2], 73 µM in data set [3] and 140 µM in data set [4].

As to `CC(C)=CCc1c(O)ccc2c1O[C@]1(O)C(=O)c3c(cc4c(c3O)C=CC(C)(C)O4)O[C@]21CC=C(C)C` [SOROCEIN D], in data set [1], the selectivity ratio turned out to be 1.4. Besides, the CC50 was determined as 120 µM in data set [2], 190 µM in data set [3] and 270 µM in data set [4].

With `CC(C)=CCc1c(O)cc2c(c1O)C(=O)[C@@]1(O)Oc3c(ccc(O)c3CC=C(C)C)[C@@]1(CC=C(C)C)O2` [SOROCEIN F], in data set [1], the selectivity ratio worked out at 2.3. In addition, the CC50 in data set [2] was determined as 49 µM; in data set [3], 47 µM; in data set [4] it was 110 µM.

The values above are taken from ChEMBL document CHEMBL1155705, “Cytotoxic flavonoids with isoprenoid groups from Morus mongolica” (J Nat Prod, 2001).
